The results in this text go back to ChEMBL document CHEMBL4316592, “Synthesis of new derivatives of boehmeriasin A and their biological evaluation in liver cancer” (Eur J Med Chem, 2019).

Test [1] concerns Huh-7. In words: Induction of apoptosis in human HuH7 cells assessed as viable cells at 1 uM after 24 hrs by Annexin V-FITC/propidium iodide staining-based flow cytometric analysis (reference value: 97.30%). In kind it is functional. The note with it: Huh-7, 24 h, read-out: Activity.
Test [2] concerns Mahlavu. In words: Down-regulation of CDK2 protein expression in human Mahlavu cells at 1 uM after 24 to 72 hrs by Western blot analysis. The class given is functional, cell-based. For orientation: Immunoblotting shows a protein as a band on a membrane.
Test [3] concerns Huh-7. Kind of test: Cell cycle arrest in human HuH7 cells assessed as accumulation of cells at G2/M phase at 1 uM after 48 hrs by propidium iodide staining-based flow cytometric analysis (reference value: 33.5%). The class given is functional.
A further test relates to MCF-12A. Kind of test: Cytotoxicity against human MCF12A cells after 72 hrs by SRB assay. The class given is cell-based. The note with it: Homo sapiens, MCF-12A, 72 h; read-out: IC50. Background: The SRB assay estimates cell density from bound dye.
Test [4] is described as follows: Cytotoxicity against human FOCUS cells after 72 hrs by SRB assay. The class given is functional, cell-based. The note with it: Homo sapiens, 72 h; read-out: IC50. An outline of the steps:
(§1)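 SRB assay. Cells plated per well (HCT116 3000; Huh7, Hep3B, HepG2, MCF-7 2000; Mahlavu, FOCUS, SNU475 1000) and grown 24 h. Compounds came from 20 mM DMSO stocks and were tested in triplicate, 40 to 2,5 (or 2,5 to 0,03) per printed range, for 72 h. Cells fixed in 10% TCA, stained with 0.4% SRB, dye dissolved in 10 mM Tris, A515 read. IC50 derived after DMSO normalization.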

The test system of test [5] is Huh-7. In words: Cytotoxicity against human HuH7 cells after 72 hrs by RTCA analysis. The class given is functional, cell-based. The note with it: Huh-7, 72 h. In outline:
(§2)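 xCELLigence impedance real-time growth assay. Huh7 (2000) or Mahlavu (1000) cells plated, treated after 24 h at log phase with a 2-fold dilution series (4 steps) from a top concentration of 1. Cell index recorded every 10 min for 24 h, then every 30 min. Growth inhibition normalized to DMSO; IC50 taken at 24, 48, 72 h.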

In test [6] the test system is Mahlavu. Kind of test: Induction of apoptosis in human Mahlavu cells assessed as early apoptotic cells at 1 uM after 48 hrs by Annexin V-FITC/propidium iodide staining-based flow cytometric analysis (reference value: 0%). The class given is functional. In general terms: Flow cytometry measures light scatter and fluorescence of single cells or particles in a stream.

Test [7] has as its system Huh-7. Kind of test: Induction of apoptosis in human HuH7 cells assessed as late apoptotic cells at 1 uM after 24 hrs by Annexin V-FITC/propidium iodide staining-based flow cytometric analysis (reference value: 2.51%). The class given is functional.
Test [8] deals with Huh-7. In words: Cytotoxicity against human HuH7 cells after 24 hrs by RTCA analysis. Particulars: Huh-7, 24 h. In kind it is functional, cell-based. In outline:
as §2

Test [9] relates to Huh-7. Kind of test: Induction of apoptosis in human HuH7 cells assessed as early apoptotic cells at 1 uM after 48 hrs by Annexin V-FITC/propidium iodide staining-based flow cytometric analysis (reference value: 0.02%). The class given is functional.
The subject of test [10] is Huh-7. In words: Cell cycle arrest in human HuH7 cells assessed as accumulation of cells at G2/M phase at 1 uM after 24 hrs by propidium iodide staining-based flow cytometric analysis (reference value: 37.3%). The class given is functional.
Test [11] relates to Mahlavu. Kind of test: Modulation of SAPK/JNK phosphorylation at Thr183/Tye185 residues in human Mahlavu cells at 1 uM after 24 to 72 hrs by Western blot analysis. In kind it is cell-based.
Test [12] has as its system Huh-7. In words: Cytotoxicity against human HuH7 cells after 72 hrs by SRB assay. The note with it: Homo sapiens, Huh-7, 72 h; read-out: IC50. In kind it is functional, cell-based. In outline: as §1
Test [13] deals with Huh-7. In words: Down-regulation of cyclin-B1 protein expression in human HuH7 cells at 1 uM after 24 to 72 hrs by Western blot analysis. In kind it is functional, cell-based.
The next test has as its system MCF7. Kind of test: Cytotoxicity against human MCF7 cells after 72 hrs by SRB assay. In kind it is functional, cell-based. The note with it: Homo sapiens, MCF7, 72 h; read-out: IC50. In outline:
as §1

The test system of test [14] is Huh-7. Kind of test: Cell cycle arrest in human HuH7 cells assessed as accumulation of cells at G1 phase at 1 uM after 48 hrs by propidium iodide staining-based flow cytometric analysis (reference value: 44.2%). In kind it is functional.
Test [15] deals with Mahlavu. Kind of test: Cytotoxicity against human Mahlavu cells after 72 hrs by RTCA analysis. In kind it is functional, cell-based. An outline of the steps: as §2
Test [16] concerns the target RAC-alpha serine/threonine-protein kinase (Homo sapiens) (UniProt P31749). Kind of test: Inhibition of Akt phosphorylation in human Mahlavu cells at 1 uM after 72 hrs by Western blot analysis. In kind it is cell-based.
The target is the same in test [17]. Kind of test: Inhibition of Akt phosphorylation in human HuH7 cells at 1 uM after 72 hrs by Western blot analysis. In kind it is cell-based.
Test [18] shares this target. In words: Inhibition of AKT phosphorylation in human Mahlavu cells at 1 uM after 24 to 72 hrs by Western blot analysis. In kind it is cell-based.

Usually IC50 stands for the midpoint of a concentration-inhibition curve.

Structures are written as SMILES. Calls of active or inactive are those of the source. No cut-off for these calls is given here.

Sequence of RAC-alpha serine/threonine-protein kinase (Homo sapiens) (P31749 whole entry): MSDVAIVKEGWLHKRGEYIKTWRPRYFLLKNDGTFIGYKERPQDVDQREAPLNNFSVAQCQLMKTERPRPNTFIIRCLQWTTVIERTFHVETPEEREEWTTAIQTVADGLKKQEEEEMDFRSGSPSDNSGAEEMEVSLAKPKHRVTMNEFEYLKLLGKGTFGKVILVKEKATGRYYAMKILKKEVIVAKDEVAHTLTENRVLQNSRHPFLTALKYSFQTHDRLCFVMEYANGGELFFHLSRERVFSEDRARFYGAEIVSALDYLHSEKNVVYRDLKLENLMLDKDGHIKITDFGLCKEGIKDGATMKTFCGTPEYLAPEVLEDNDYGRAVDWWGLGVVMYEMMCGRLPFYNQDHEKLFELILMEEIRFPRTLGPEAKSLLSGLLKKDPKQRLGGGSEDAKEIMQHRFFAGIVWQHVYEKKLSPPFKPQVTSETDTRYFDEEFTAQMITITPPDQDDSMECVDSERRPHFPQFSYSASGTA

On to `COc1ccc2c3c(c4cc(OC)c(OC)cc4c2c1)CN1CCCC[C@@H]1C3`, for which the viability at 1 µM with Huh-7 [1] worked out at 98.9%. The result in the test with Mahlavu [2], with Mahlavu [11] and in the test on Huh-7 [13] was Active. Besides, the Activity in the test with Huh-7 [3] stood at 24.4%; with Mahlavu [6], 0%; in the test on Huh-7 [7], 1.03%; with Huh-7 [9], 0.18%; with Huh-7 [10], 27.4%; in the test on Huh-7 [14], 54.6%. Besides, the half-maximal inhibitory concentration (IC50) with MCF-12A was found to be 70 nM; in test [4] it was 20 nM; in the test on Huh-7 [5], 700 nM; in the test on Huh-7 [8], 1400 nM; in the test with Huh-7 [12], 8 nM; with MCF7 it was 5 nM. In addition, the IC50 in the test with Mahlavu [15] was found to be 600 nM.

As to `COc1ccc2c3c(c4cc(OC)c(OC)cc4c2c1)CN1CCCCC1C3O` (racemic), in the test on Huh-7 [1], the viability at 1 µM came out at 99.1%. The result in the test on Mahlavu [2], in the test on Mahlavu [11] and with Huh-7 [13] was Active. The Activity in the test on Huh-7 [3] stood at 18.1%; in the test with Mahlavu [6], 0%; in the test on Huh-7 [7], 0.93%; in the test on Huh-7 [9], 0.07%; with Huh-7 [10], 32.1%; with Huh-7 [14], 35.5%. For the same compound, the IC50 is under 2000 nM in the test on MCF-12A; 12 nM in [4]; 400 nM with Huh-7 [5]; 800 nM with Huh-7 [8]; 2 nM with Huh-7 [12]; 1 nM in the test on MCF7. Inhibition with Mahlavu [15] was half-maximal at 10 nM (IC50). For the same compound, the inhibition entry in test [16], in test [17] and in test [18] was “Active” in each case.
